# Sampled rows, rich in hits. Any-hit rate of the full collection: about 2.3%.
# PfHsp90 set2 = growth inhibition of PfHsp90-expressing yeast, primary screen, antimalarial PfHsp90 inhibitor project, S. cerevisiae, BacTiter-Glo luminescence, single point, set 2; AID 504621, 2011; BacTiter-Glo ATP, 48 h; yeast lacking PDR1 and PDR3 efflux regulators; inhibition, % at 9.4 µM; 0.32% of 310,000 active;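 active = every replicate shows inhibition above about 80%, whatever the replicate mean, limit read from the data; inconclusive = mean inhibition reaches the set limit but some replicate falls short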;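 also: 0% = DMSO neutral controls and 100% = 20 µM radicicol positive controls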
# Env fusion inh = inhibitors of HIV-1 Env-driven cell-cell fusion, primary screen, HeLa-JRFL effector, CEM21 target cells, luciferase. inhibition, % at 12.3 µM. 1.1% of 360,000 active;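 active = mean replicate inhibition score of at least 50 and every replicate individually at or above 50; inconclusive = only one of the two criteria met; inactive = mean below 50 and not all replicates reaching 50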;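 also: 0% = plate neutral controls and 100% = maraviroc near 300 nM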
# N-glyco inh = increase of ERlucT glycosylation luciferase signal, primary screen, N-linked glycosylation inhibitor project, D54 ERlucT cells, luminescence, set 2; D54 ERlucT glycosylation luciferase reporter, 24 h; percent of 100 nM tunicamycin response; reporter increase, % at 12.5 µM; 0.23% of 360,000 active; AID 588692, 2011;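 active = mean luciferase reporter signal, scaled so untreated is 0 and the glycosylation-blocking control 100, at or above a set limit in every replicate; inconclusive = mean reaches the limit but not every replicate does; inactive = mean below the limit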;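 also: luciferase carries N-glycosylation sites so blocking glycosylation raises the light; 0% = median of neutral control wells and 100% = median of 100 nM tunicamycin wells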
# PAX8 reporter = inhibitors of PAX8-driven TPO luciferase reporter, primary screen, RMG-I cells, single concentration; inhibition, % at 12.6 µM; 1.2% of 360,000 active; SteadyGlo, 24 h;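 active = mean replicate inhibition at least 60% with every replicate also reaching 60%; inconclusive = only one of the two criteria is met; inactive = mean below 60% and not all replicates reaching 60%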;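 also: luciferase light reporting Pax8 driven TPO promoter activity; plate controls were median of neutral control wells for no effect and mitoxantrone controls for full effect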
# Rtt109 Vps75 = inhibitors of C. albicans Rtt109/Vps75 HAT, primary screen, biochemical, ThioGlo CoA-SH fluorescence, plate reader; inhibition, % at 34.9 µM; AID 540336, 2011; purified Rtt109/Vps75, 4 h; 0.16% of 330,000 active; Histone acetyltransferase RTT109 (Candida albicans (strain SC5314 / ATCC MYA-2876)), …;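 active = inhibition of at least 50% in every replicate; inconclusive = best replicate reaches 50% inhibition but some replicates fall short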
# Target sequence (Q5AAJ8 whole entry, looked up): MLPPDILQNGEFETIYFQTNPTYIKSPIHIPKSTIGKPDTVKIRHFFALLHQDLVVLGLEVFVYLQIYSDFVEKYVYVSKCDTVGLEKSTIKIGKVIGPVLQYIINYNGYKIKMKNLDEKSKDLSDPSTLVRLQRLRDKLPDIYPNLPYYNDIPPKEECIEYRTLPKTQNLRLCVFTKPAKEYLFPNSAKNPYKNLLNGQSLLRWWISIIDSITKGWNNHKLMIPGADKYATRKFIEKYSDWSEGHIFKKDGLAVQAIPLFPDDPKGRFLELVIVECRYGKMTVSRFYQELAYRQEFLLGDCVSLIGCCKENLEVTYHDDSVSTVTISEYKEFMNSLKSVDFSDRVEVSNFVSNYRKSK
# Arrestin-AP2 inh = inhibitors of beta-arrestin/AP2 binding, primary screen, biochemical, GPCR trafficking, flow cytometry. inhibition, % at 10 µM. beta-arrestin 1 C-terminal peptide binding to AP2 beta2-adaptin appendage (human). FITC-arrestin peptide / GST-AP2 beads; AP2 beta2 appendage carries R879A mutation. 0.31% of 340,000 active;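 active = inhibition above a set limit, near 3 SD of compounds lacking own fluorescence, cut at about 54% in these data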;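 also: plate controls were DMSO wells for no effect and 5 µM unlabelled arrestin peptide for full effect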
#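 System: GST-tagged AP2 beta2-adaptin appendage (R879A) on 4 µm glutathione beads / Reagent: FITC-arrestin peptide, 50 nM / Detection: HyperCyt-sampled flow cytometry, FL1 channel, ex 488/em 535 nm / Timing: 12 min plus 1 h, RT / Buffer or medium: PBS plus Tween 20 (0.05%) and BSA (0.1%)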
# * hit, by the source's call; ? = inconclusive; . = no result shown; [ ] = remark or other dose.
SMILES,PfHsp90 set2,Env fusion inh,N-glyco inh,PAX8 reporter,Rtt109 Vps75,Arrestin-AP2 inh
CCOC(=O)C1CCN(Cc2c(O)ccc3ccccc23)CC1,-2,1,1,.,0,0
Cc1ccc(C(=O)Nc2nc(-c3ccccn3)cs2)s1,73,39,1,43,4,26
O=C(N[C@H]1CC[C@H](CCn2cc(-c3cccnc3)nn2)O[C@@H]1CO)c1ccccc1F,.,16[16.7 µM],.,20,.,.
O=C(NCC1CCCO1)c1cc(-c2ccccc2)on1 (centres undefined),13,.,34*,.,.,4
CC(C)Oc1ccc(F)cc1-c1cc(C(=O)Nc2ccc(C(C)(C)C)cc2)[nH]n1,.,7,42*,16,.,.
COc1ccc(C(=O)N/N=C(\C)c2ccccn2)cc1OC,-5,5,-19,70*,32,4
Cc1ccc(C(CCNC(C)c2cccs2)c2ccco2)cc1 (centres undefined),18,66*,-4,-1,-5,-6
CCN(C[C@H]1N[C@@](CC)(C(=O)OC)[C@H]2C(=O)N(Cc3ccccc3)C(=O)[C@@H]12)S(=O)(=O)c1ccc(OC(F)(F)F)cc1,-18,87*,-5,-6,-3,1
C[C@@H]1CCCCO[C@H](CN(C)Cc2ccncc2)[C@H](C)CN([C@@H](C)CO)C(=O)c2cc(NC(=O)Nc3ccccc3)ccc2O1,.,-37[16.7 µM],.,29,.,.
C[C@H]1CN([C@@H](C)CO)C(=O)Cc2cc(NC(=O)Nc3ccc(C(F)(F)F)cc3)ccc2O[C@H]1CN(C)C(=O)Nc1ccc(C(F)(F)F)cc1,.,43[16.7 µM],.,86*,.,.
O=C(C[C@H]1CC[C@H]2[C@@H](COC[C@@H](O)CN2C(=O)Nc2ccc(Cl)cc2)O1)NCc1ccncn1,.,.,.,-10,.,.
C[C@@H]1CN([C@@H](C)CO)C(=O)Cc2cc(NC(=O)C3CCCCC3)ccc2O[C@H]1CN(C)Cc1ccc(Cl)c(Cl)c1,.,43[16.7 µM],.,95*,.,.
O=CNc1cc(-c2cccc(F)c2)cn2c(-c3ccc(F)c(Cl)c3)cnc12,.,4,2,38,.,.
C[n+]1c(-c2ccccc2)cc2c(=Cc3ccc([N+](=O)[O-])cc3)c3ccccc3n21,-25,-369,-2,74*,-1,-4
C[C@H]1CN([C@@H](C)CO)C(=O)c2c(c3ccccc3n2C)-c2ccccc2CO[C@@H]1CN(C)Cc1cccc(C(F)(F)F)c1,.,.,.,82*,.,.
COCC(=O)N(C)C[C@H]1Oc2ncc(-c3cccc(OC)c3)cc2C(=O)N([C@@H](C)CO)C[C@@H]1C,.,-7[16.7 µM],.,.,.,.
C[C@@H]1CCCCO[C@@H](CN(C)Cc2ccc(C(=O)Nc3ccccc3N)cc2)[C@@H](C)CN([C@H](C)CO)C(=O)c2cc(NS(=O)(=O)c3ccc(Cl)cc3)ccc2O1,.,.,.,29,.,.
NC(=O)C(C(=O)/C=C/c1ccc(Cl)cc1)=C1SCCS1,-1,-104,-12,89*,2,-5
O=[N+]([O-])c1cc(S(=O)(=O)C(F)(F)F)ccc1Sc1nc2ccccc2s1,109*,.,4,.,-1,1
CC1(Cc2ccc(OC(F)(F)F)cc2)C(=O)Nc2ccc(S(=O)(=O)NC3CCCCC3)cc21 (centres undefined),.,9,-8,90*,.,.
COC(=O)C[C@H]1C[C@@H]2c3cc(NS(=O)(=O)c4ccc(F)cc4)ccc3O[C@@H]2[C@H](CO)O1,.,-14[16.7 µM],.,-14,.,.
O=C(C[C@@H]1C=C[C@@H](NC(=O)CN2CCOCC2)[C@@H](CO)O1)NCc1cccc(F)c1,.,-17[16.7 µM],.,-3,.,.
COc1ccccc1NC(=O)NCCN1CCNC1=O,1,0,1,-6,-9,5
NC1(C(=O)O)CSSC1,-10,-49,73*,.,0,12
C[C@H]1CN([C@@H](C)CO)C(=O)c2c(c3ccccc3n2C)-c2ccccc2CO[C@@H]1CN(C)S(=O)(=O)c1ccccc1F,.,17[16.7 µM],.,74*,.,.
SMILES,PfHsp90 set2,Env fusion inh,N-glyco inh,PAX8 reporter,Rtt109 Vps75,Arrestin-AP2 inh
COc1ccc(NC(=O)Nc2ccc3c(c2)CC(=O)N([C@@H](C)CO)C[C@@H](C)[C@H](CN(C)Cc2ccc(-c4ccccc4)cc2)O3)cc1,.,15[16.7 µM],.,75*,.,.
CCCC#Cc1ccc2c(c1)O[C@H](CN(C)C(=O)NC(C)C)[C@H](C)CN([C@H](C)CO)S2(=O)=O,.,0[16.7 µM],.,.,.,.
O=C(Nc1ccc(N2CCCC2)c(Cl)c1)c1ccc([N+](=O)[O-])o1,0,-140,46*,47,16,38
CC(C)NC(=O)N1Cc2cc(C(=O)NCC(F)(F)F)nc(-c3cccc(-c4cc5ccccc5o4)c3)c2[C@H]1CCO,.,.,.,85*,.,.
CCN(CC)S(=O)(=O)c1cccc(NC(=O)c2ccc(-n3nc(C)cc3C)cc2)c1,8,67*,-6,-3,-1,20
Cc1noc(C)c1NC(=O)Nc1cccc2c1O[C@@H](CN(C)Cc1ccc(C(=O)Nc3ccccc3N)cc1)[C@@H](C)CN([C@@H](C)CO)C2=O,.,.,.,-15,.,.
CN(C)CC1CC/C(=C\c2ccc(O)cc2)C1=O (centres undefined),145*,-58,-15,49,-8,-3
CCC(=O)N1CCC2(CC1)CN(Cc1cc(F)ccc1F)[C@@H](CO)c1[nH]c3cc(OC)ccc3c12,.,.,.,-5,.,.
COc1ccccc1NC(=O)C(C)OC(=O)c1cc2ccccc2[nH]1 (centres undefined),-22,.,-7,41,1,-1
CN1CCN(C(=S)Nc2ccc(Cl)c(Cl)c2)CC1,36,.,1,126*,-18,-5
CCCC#Cc1ccc([C@H]2[C@@H](C#N)N(C(=O)C3CCCCC3)[C@H]2CO)cc1,.,5[16.7 µM],.,79*,.,.
COc1ccccc1N1CCN(C(=O)c2cccc(C(=O)N3CCN(c4ccccc4OC)CC3)c2)CC1,-9,14,-2,-19,9,9
COc1ccc2cc3c(N)nn(C(=O)c4ccc(F)cc4)c3nc2c1,8,63*,-13,-19,5,22
